Measurements reported in ChEMBL document CHEMBL4368872, “Synthesis and anticonvulsant activity of phenoxyacetyl derivatives of amines, including aminoalkanols and amino acids” (Medchemcomm, 2018).
Activity calls are given as the source filed them. The rule behind the calls is not given here.

Columns and labels:
[1] = Neurotoxicity in Sprague-Dawley rat at 30 mg/kg, po measured after 0.5 hrs by rotarod test; assay type: toxicity, organism-based; details: in vivo
In short: (§1)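 Rat neurotoxicity after i.p. or p.o. dosing was scored as animals impaired / animals tested at each time point. For p.o. dosing, TD50 was obtained by probit analysis.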

[2] = Neurotoxicity in CF-1 mouse at 300 mg/kg, ip measured after 0.5 hrs by rotarod test; assay type: toxicity, organism-based; details: in vivo
In short: (§2)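 Mice dosed i.p. were placed on a 1 in. knurled rod turning at 6 rpm. Toxicity was scored as failure to keep balance for at least 1 min, i.e. falling off three or more times. Results are reported as animals showing toxicity / animals tested at each time point.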

[3] = Neurotoxicity in CF-1 mouse at 300 mg/kg, ip measured after 4 hrs by rotarod test; assay type: toxicity, organism-based; details: in vivo; in short: as §2
Rattus norvegicus [4] = assay: Anticonvulsant activity in Sprague-Dawley rat model of maximal electroshock-induced seizure assessed as suppression of tonic hind limb extension at 30 mg/kg, po measured at 4 hrs post dose; assay type: functional, organism-based
In short: (§3)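 Rats given 30 mg/kg p.o. and tested by maximal electroshock at 150 mA. Scored as number protected / number tested (4 per group) at 0.25, 0.5, 1, 2 and 4 h after dosing.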

Mus musculus [5] = assay: Anticonvulsant activity in CF-1 mouse model of subcutaneous pentylenetetrazole-induced seizure assessed as reduction in convulsions at 100 mg/kg, ip measured at 4 hrs post dose; assay type: functional, organism-based
In short: (§4)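 Mice dosed i.p., then given pentylenetetrazole 85 mg/kg in 0.9% NaCl s.c. into the posterior midline of the neck. Seizures watched for at least 30 min. Scored as protected / tested at 0.5 and 4 h.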

Mus musculus [6] = assay: Anticonvulsant activity in CF-1 mouse model of maximal electroshock-induced seizure assessed as suppression of tonic hind limb extension at 30 mg/kg, ip measured at 4 hrs post dose; assay type: functional, organism-based
In short: (§5)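 Mice dosed i.p. and given maximal electroshock at 50 mA. Read-out is protection, reported as number protected / number tested at 0.25, 0.5, 1 and 4 h after dosing.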

Mus musculus [7] = assay: Anticonvulsant activity in CF-1 mouse model of maximal electroshock-induced seizure assessed as suppression of tonic hind limb extension at 300 mg/kg, ip measured at 0.5 hrs post dose; assay type: functional, organism-based; in short: as §5
Mus musculus [8] = assay: Anticonvulsant activity in CF-1 mouse model of subcutaneous pentylenetetrazole-induced seizure assessed as reduction in convulsions at 100 mg/kg, ip measured at 0.5 hrs post dose; assay type: functional, organism-based; in short: as §4
Mus musculus [9] = assay: Anticonvulsant activity in CF-1 mouse model of maximal electroshock-induced seizure assessed as suppression of tonic hind limb extension at 100 mg/kg, ip measured at 4 hrs post dose; assay type: functional, organism-based; in short: as §5
[10] = Neurotoxicity in Sprague-Dawley rat at 30 mg/kg, po measured after 1 hr by rotarod test; assay type: toxicity, organism-based; details: in vivo; in short: as §1
Mus musculus [11] = assay: Anticonvulsant activity in CF-1 mouse model of subcutaneous pentylenetetrazole-induced seizure assessed as reduction in convulsions at 30 mg/kg, ip measured at 0.5 hrs post dose; assay type: functional, organism-based; in short: as §4
Mus musculus [12] = assay: Anticonvulsant activity in CF-1 mouse model of subcutaneous pentylenetetrazole-induced seizure assessed as reduction in convulsions at 30 mg/kg, ip measured at 4 hrs post dose; assay type: functional, organism-based; in short: as §4
[13] = Neurotoxicity in CF-1 mouse at 30 mg/kg, ip measured after 4 hrs by rotarod test; assay type: toxicity, organism-based; details: in vivo; in short: as §2
[14] = Neurotoxicity in Sprague-Dawley rat at 30 mg/kg, po measured after 2 hrs by rotarod test; assay type: toxicity, organism-based; details: in vivo; in short: as §1
[15] = Neurotoxicity in CF-1 mouse at 100 mg/kg, ip measured after 4 hrs by rotarod test; assay type: toxicity, organism-based; details: in vivo; in short: as §2
[16] = Neurotoxicity in CF-1 mouse at 30 mg/kg, ip measured after 0.5 hrs by rotarod test; assay type: toxicity, organism-based; details: in vivo; in short: as §2
Rattus norvegicus [17] = assay: Anticonvulsant activity in Sprague-Dawley rat model of maximal electroshock-induced seizure assessed as suppression of tonic hind limb extension at 30 mg/kg, po measured at 1 hr post dose; assay type: functional, organism-based; in short: as §3
Mus musculus [18] = assay: Anticonvulsant activity in CF-1 mouse model of maximal electroshock-induced seizure assessed as suppression of tonic hind limb extension at 300 mg/kg, ip measured at 4 hrs post dose; assay type: functional, organism-based; in short: as §5
Mus musculus [19] = assay: Anticonvulsant activity in CF-1 mouse model of maximal electroshock-induced seizure assessed as suppression of tonic hind limb extension at 30 mg/kg, ip measured at 0.5 hrs post dose; assay type: functional, organism-based; in short: as §5
[20] = Neurotoxicity in Sprague-Dawley rat at 30 mg/kg, po measured after 0.25 hrs by rotarod test; assay type: toxicity, organism-based; details: in vivo; in short: as §1
Mus musculus [21] = assay: Anticonvulsant activity in CF-1 mouse model of subcutaneous pentylenetetrazole-induced seizure assessed as reduction in convulsions at 300 mg/kg, ip measured at 0.5 hrs post dose; assay type: functional, organism-based; in short: as §4
[22] = Neurotoxicity in Sprague-Dawley rat at 30 mg/kg, po measured after 4 hrs by rotarod test; assay type: toxicity, organism-based; details: in vivo; in short: as §1
Rattus norvegicus [23] = assay: Anticonvulsant activity in Sprague-Dawley rat model of maximal electroshock-induced seizure assessed as suppression of tonic hind limb extension at 30 mg/kg, po measured at 2 hrs post dose; assay type: functional, organism-based; in short: as §3
Mus musculus [24] = assay: Anticonvulsant activity in CF-1 mouse model of subcutaneous pentylenetetrazole-induced seizure assessed as reduction in convulsions at 300 mg/kg, ip measured at 4 hrs post dose; assay type: functional, organism-based; in short: as §4
[25] = Mutagenicity in Salmonella typhimurium TA1535 assessed as mutagenicity index at 50 to 500 ug/plate preincubated for 30 mins followed by top agar addition and measured after 48 hrs in absence of liver S9 fraction by Ames test; assay type: toxicity; details: salmonella enterica subsp. enterica serovar typhimurium, s9, 48 h
In short: (§6)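 Ames plate incorporation in S. typhimurium TA100 or TA1535, with or without S9. Overnight culture, compound in DMSO (50–500 µg per plate) and buffer or S9 mix preincubated 30 min at 37 °C, then top agar on glucose minimal agar. Incubated 48 h at 37 °C, revertants counted in triplicate. Vehicle negative control; NaN3 (−S9) and 2AA (+S9) positive controls. MI = revertants with compound / negative-control revertants; MI ≥ 2 with dose-response counts as positive.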

Salmonella typhimurium [26] = assay: Antimutagenic activity against Salmonella typhimurium TA100 assessed as inhibition of NaN3-induced mutation at 250 ug/plate preincubated for 30 mins followed by top agar addition and measured after 48 hrs in presence of liver S9 fraction by Ames test relative to control; assay type: organism-based; details: salmonella enterica subsp. enterica serovar typhimurium, s9, 48 h
Salmonella typhimurium [27] = assay: Antimutagenic activity against Salmonella typhimurium TA100 assessed as inhibition of NaN3-induced mutation at 500 ug/plate preincubated for 30 mins followed by top agar addition and measured after 48 hrs in presence of liver S9 fraction by Ames test relative to control; assay type: organism-based; details: salmonella enterica subsp. enterica serovar typhimurium, s9, 48 h
Mus musculus [28] = assay: Anticonvulsant activity in CF-1 mouse model of maximal electroshock-induced seizure assessed as suppression of tonic hind limb extension at 100 mg/kg, ip measured at 1 hr post dose; assay type: functional, organism-based; in short: as §5
Salmonella typhimurium [29] = assay: Antimutagenic activity against Salmonella typhimurium TA100 assessed as inhibition of NaN3-induced mutation at 100 ug/plate preincubated for 30 mins followed by top agar addition and measured after 48 hrs in presence of liver S9 fraction by Ames test relative to control; assay type: organism-based; details: salmonella enterica subsp. enterica serovar typhimurium, s9, 48 h
Salmonella typhimurium [30] = assay: Antimutagenic activity against Salmonella typhimurium TA1535 assessed as inhibition of NaN3-induced mutation at 100 ug/plate preincubated for 30 mins followed by top agar addition and measured after 48 hrs in presence of liver S9 fraction by Ames test relative to control; assay type: organism-based; details: salmonella enterica subsp. enterica serovar typhimurium, s9, 48 h
Salmonella typhimurium [31] = assay: Antimutagenic activity against Salmonella typhimurium TA100 assessed as inhibition of NaN3-induced mutation at 50 ug/plate preincubated for 30 mins followed by top agar addition and measured after 48 hrs in presence of liver S9 fraction by Ames test relative to control; assay type: organism-based; details: salmonella enterica subsp. enterica serovar typhimurium, s9, 48 h
[32] = Mutagenicity in Salmonella typhimurium TA1535 assessed as mutagenicity index at 50 to 500 ug/plate preincubated for 30 mins followed by top agar addition and measured after 48 hrs in presence of liver S9 fraction by Ames test; assay type: toxicity, subcellular; details: salmonella enterica subsp. enterica serovar typhimurium, s9, 48 h; in short: as §6
[33] = Neurotoxicity in CF-1 mouse at 100 mg/kg, ip measured after 0.5 hrs by rotarod test; assay type: toxicity, organism-based; details: in vivo; in short: as §2
Salmonella typhimurium [34] = assay: Antimutagenic activity against Salmonella typhimurium TA1535 assessed as inhibition of NaN3-induced mutation at 250 ug/plate preincubated for 30 mins followed by top agar addition and measured after 48 hrs in presence of liver S9 fraction by Ames test relative to control; assay type: organism-based; details: salmonella enterica subsp. enterica serovar typhimurium, s9, 48 h
Salmonella typhimurium [35] = assay: Antimutagenic activity against Salmonella typhimurium TA1535 assessed as inhibition of NaN3-induced mutation at 500 ug/plate preincubated for 30 mins followed by top agar addition and measured after 48 hrs in presence of liver S9 fraction by Ames test relative to control; assay type: organism-based; details: salmonella enterica subsp. enterica serovar typhimurium, s9, 48 h
Salmonella typhimurium [36] = assay: Antimutagenic activity against Salmonella typhimurium TA1535 assessed as inhibition of NaN3-induced mutation at 50 ug/plate preincubated for 30 mins followed by top agar addition and measured after 48 hrs in presence of liver S9 fraction by Ames test relative to control; assay type: organism-based; details: salmonella enterica subsp. enterica serovar typhimurium, s9, 48 h
Mus musculus [37] = assay: Anticonvulsant activity in CF-1 mouse model of maximal electroshock-induced seizure assessed as suppression of tonic hind limb extension at 100 mg/kg, ip measured at 0.5 hrs post dose; assay type: functional, organism-based; in short: as §5
[38] = Mutagenicity in Salmonella typhimurium TA100 assessed as mutagenicity index at 50 to 500 ug/plate preincubated for 30 mins followed by top agar addition and measured after 48 hrs in presence of liver S9 fraction by Ames test; assay type: toxicity, subcellular; details: salmonella enterica subsp. enterica serovar typhimurium, s9, 48 h; in short: as §6
[39] = Neurotoxicity in CF-1 mouse at 100 mg/kg, ip measured after 1 hr by rotarod test; assay type: toxicity, organism-based; details: in vivo; in short: as §2
[40] = Mutagenicity in Salmonella typhimurium TA100 assessed as mutagenicity index at 50 to 500 ug/plate preincubated for 30 mins followed by top agar addition and measured after 48 hrs in absence of liver S9 fraction by Ames test; assay type: toxicity; details: salmonella enterica subsp. enterica serovar typhimurium, s9, 48 h; in short: as §6

| SMILES | Activity [2] | Activity [3] | Activity (Mus musculus [5]) | Activity (Mus musculus [6]) | Activity (Mus musculus [7]) | Activity (Mus musculus [8]) | Activity (Mus musculus [9]) | Activity (Mus musculus [11]) | Activity (Mus musculus [12]) | Activity [13] | Activity [15] | Activity [16] | Activity (Mus musculus [18]) | Activity (Mus musculus [19]) | Activity (Mus musculus [21]) | Activity (Mus musculus [24]) | further results |
| --- | --- | --- | --- | --- | --- | --- | --- | --- | --- | --- | --- | --- | --- | --- | --- | --- | --- |
| CNC(=O)C(C)NC(=O)COc1c(C)cccc1C (stereo unspecified) | Toxic | Non-Toxic | inactive | inactive | Active | inactive | inactive | inactive | inactive | Non-Toxic | Non-Toxic | Non-Toxic | inactive | inactive | inactive | inactive | Activity [1]: Non-Toxic; Activity (Rattus norvegicus [4]): inactive; Activity [10]: Non-Toxic; Activity [14]: Non-Toxic; Activity (Rattus norvegicus [17]): inactive; Activity [20]: Non-Toxic; Activity [22]: Non-Toxic; Activity (Rattus norvegicus [23]): inactive |
| CC[C@@H](CO)NC(=O)COc1c(C)cccc1C | Toxic | Non-Toxic | inactive | inactive | Active | inactive | inactive | inactive | inactive | Non-Toxic | Non-Toxic | Non-Toxic | inactive | inactive | inactive | inactive | Activity index [25]: 0.7 to 1.7; inhibition (INH) (Salmonella typhimurium [26]): 28%; inhibition (INH) (Salmonella typhimurium [27]): 43%; Activity (Mus musculus [28]): inactive; inhibition (INH) (Salmonella typhimurium [29]): 34%; inhibition (INH) (Salmonella typhimurium [30]): 22%; inhibition (INH) (Salmonella typhimurium [31]): 26%; Activity index [32]: 0.7 to 1.7; Activity [33]: Non-Toxic; inhibition (INH) (Salmonella typhimurium [34]): 19%; inhibition (INH) (Salmonella typhimurium [35]): 24%; inhibition (INH) (Salmonella typhimurium [36]): 12%; Activity (Mus musculus [37]): inactive; Activity index [38]: 0.7 to 1.7; Activity [39]: Non-Toxic; Activity index [40]: 0.7 to 1.7 |
